Experimental data reported in ChEMBL document CHEMBL1135739, “Radiolabeled amino acids for tumor imaging with PET: radiosynthesis and biological evaluation of 2-amino-3-[18F]fluoro-2-methylpropanoic acid and 3-[18F]fluoro-2-methyl-2-(methylamino)propanoic acid” (J Med Chem, 2002).

Columns and labels:
Rattus norvegicus [1] = species on record: Rattus norvegicus; assay: Radioactivity distribution in kidney of normal fischer rat after injection of [18F]fluoro-2-methylpropanoic acid after 30 min.; assay type: ADME, organism-based; conditions: in vivo, 0.5 h
Outline: (§1)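 Normal male Fischer 344 rats (200–250 g), anesthetized with i.m. ketamine:xylazine (1:1), got ~85 μCi of tracer in 0.3 mL sterile water i.v. via tail-vein catheter. Groups of four were killed at 5, 30, 60 or 120 min. Tissues were weighed and gamma-counted against dose standards, and counts were decay-corrected to %ID/g. Results are mean ± standard error (n = 4), compared by one-way ANOVA.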

Rattus norvegicus [2] = species on record: Rattus norvegicus; assay: Radioactivity distribution in kidney of normal fischer rat after injection of [18F]fluoro-2-methylpropanoic acid after 5 min.; assay type: ADME, organism-based; conditions: in vivo
Outline: (§2)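 Male Fischer 344 rats (200–250 g), fed ad libitum, anesthetized with intramuscular ketamine:xylazine (1:1, 0.1 mL/100 g). About 85 μCi tracer in 0.3 mL sterile water was given by tail-vein catheter. Groups of four were killed at 5, 30, 60 or 120 min. Tissues were weighed and gamma-counted against dose standards, decay-corrected, and expressed as %ID/g (mean ± standard error).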

Rattus norvegicus [3] = species on record: Rattus norvegicus; assay: Radioactivity distribution in kidney of tumor-bearing fischer rat after injection of [18F]fluoro-2-methylpropanoic acid after 5 min; assay type: ADME, organism-based; conditions: in vivo
Outline: (§3)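 Male Fischer 344 rats carried intracranial 9L gliosarcoma, stereotactically implanted (4×10^4 cells) and used 17–19 days later. Awake, restrained animals received about 35 μCi tracer in 0.3 mL sterile water via the tail vein and were killed at 5, 60 or 120 min (n = 4–5). Tissues were weighed, gamma-counted, decay-corrected and reported as %ID/g ± standard error.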

Rattus norvegicus [4] = species on record: Rattus norvegicus; assay: Radioactivity distribution in kidney of tumor-bearing fischer rat after injection of [18F]fluoro-2-methylpropanoic acid after 60 min; assay type: ADME, organism-based; conditions: in vivo, 1 h; outline: as §3
Rattus norvegicus [5] = species on record: Rattus norvegicus; assay: Radioactivity distribution in muscle of tumor-bearing fischer rat after injection of [18F]fluoro-2-methylpropanoic acid after 120 min; assay type: ADME, organism-based, Muscle tissue; conditions: in vivo, 2 h; outline: as §3
Rattus norvegicus [6] = species on record: Rattus norvegicus; assay: Radioactivity distribution in muscle of tumor-bearing fischer rat after injection of [18F]-fluoro-2-methylpropanoic acid after 5 min; assay type: ADME, organism-based, Muscle tissue; conditions: in vivo; outline: as §3
Rattus norvegicus [7] = species on record: Rattus norvegicus; assay: Radioactivity distribution in blood of normal fischer rat after injection of [18F]fluoro-2-methylpropanoic acid after 120 min.; assay type: ADME, organism-based; conditions: in vivo, 2 h; outline: as §1
Rattus norvegicus [8] = species on record: Rattus norvegicus; assay: Radioactivity distribution in brain of normal fischer rat after injection of [18F]fluoro-2-methylpropanoic acid after 120 min.; assay type: ADME, organism-based; conditions: in vivo, 2 h; outline: as §1
Rattus norvegicus [9] = species on record: Rattus norvegicus; assay: Radioactivity distribution in spleen of normal fischer rat after injection of [18F]fluoro-2-methylpropanoic acid after 5 min.; assay type: ADME, organism-based; conditions: in vivo
Outline: (§4)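 Male Fischer 344 rats (200–250 g), fed ad libitum, under intramuscular ketamine:xylazine anesthesia, got ~85 μCi radiotracer in 0.3 mL sterile water by tail-vein catheter. Groups of four were killed at 5, 30, 60 or 120 min. Dissected tissues were weighed and gamma-counted with dose standards. Counts were decay-corrected and given as %ID/g, mean ± standard error. Tissues were compared by one-way ANOVA.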

Rattus norvegicus [10] = species on record: Rattus norvegicus; assay: Radioactivity distribution in spleen of tumor-bearing fischer rat after injection of [18F]fluoro-2-methylpropanoic acid after 120 min; assay type: ADME, organism-based; conditions: in vivo, 2 h
Outline: (§5)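 Male Fischer rats had 4×10^4 9L gliosarcoma cells implanted stereotactically into the brain, 3 mm right of midline, 1 mm anterior to bregma, 5 mm deep. They were used 17–19 days later. Awake, restrained rats got ~35 μCi in 0.3 mL sterile water by tail vein and were killed at 5, 60 or 120 min. Tissues, tumor and contralateral brain were gamma-counted, decay-corrected, as %ID/g, mean ± SE, n = 4–5.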

Rattus norvegicus [11] = species on record: Rattus norvegicus; assay: Radioactivity distribution in spleen of tumor-bearing fischer rat after injection of [18F]fluoro-2-methylpropanoic acid after 60 min; assay type: ADME, organism-based; conditions: in vivo, 1 h; outline: as §5
Rattus norvegicus [12] = species on record: Rattus norvegicus; assay: Radioactivity distribution in pancreas of tumor-bearing fischer rat after injection of [18F]-fluoro-2-methylpropanoic acid after 60 min; assay type: ADME, organism-based; conditions: in vivo, 1 h; outline: as §3
Rattus norvegicus [13] = species on record: Rattus norvegicus; assay: Radioactivity distribution in spleen of normal fischer rat after injection of [18F]fluoro-2-methylpropanoic acid after 120 min.; assay type: ADME, organism-based; conditions: in vivo, 2 h; outline: as §4
Rattus norvegicus [14] = species on record: Rattus norvegicus; assay: Radioactivity distribution in testis of normal fischer rat after injection of [18F]fluoro-2-methylpropanoic acid after 30 min.; assay type: ADME, organism-based; conditions: in vivo, 0.5 h; outline: as §4
Rattus norvegicus [15] = species on record: Rattus norvegicus; assay: Radioactivity distribution in testis of normal fischer rat after injection of [18F]fluoro-2-methylpropanoic acid after 60 min.; assay type: ADME, organism-based; conditions: in vivo, 1 h; outline: as §4
Rattus norvegicus [16] = species on record: Rattus norvegicus; assay: Radioactivity distribution in lung of normal fischer rat after injection of [18F]fluoro-2-methylpropanoic acid after 30 min.; assay type: ADME, organism-based; conditions: in vivo, 0.5 h; outline: as §2
Rattus norvegicus [17] = species on record: Rattus norvegicus; assay: Radioactivity distribution in lung of tumor-bearing fischer rat after injection of [18F]-fluoro-2-methylpropanoic acid after 120 min; assay type: ADME, organism-based; conditions: in vivo, 2 h; outline: as §3
Rattus norvegicus [18] = species on record: Rattus norvegicus; assay: Radioactivity distribution in pancreas of normal fischer rat after injection of [18F]fluoro-2-methylpropanoic acid after 60 min.; assay type: ADME, organism-based; conditions: in vivo, 1 h; outline: as §2
Rattus norvegicus [19] = species on record: Rattus norvegicus; assay: Radioactivity distribution in muscle of normal fischer rat after injection of [18F]fluoro-2-methylpropanoic acid after 120 min.; assay type: ADME, organism-based, Muscle tissue; conditions: in vivo, 2 h; outline: as §2
Rattus norvegicus [20] = species on record: Rattus norvegicus; assay: Radioactivity distribution in muscle of normal fischer rat after injection of [18F]-fluoro-2-methylpropanoic acid after 5 min.; assay type: ADME, organism-based, Muscle tissue; conditions: in vivo; outline: as §2
Rattus norvegicus [21] = species on record: Rattus norvegicus; assay: Radioactivity distribution in muscle of normal fischer rat after injection of [18F]-fluoro-2-methylpropanoic acid after 60 min.; assay type: ADME, organism-based, Muscle tissue; conditions: in vivo, 1 h; outline: as §2
Rattus norvegicus [22] = species on record: Rattus norvegicus; assay: Radioactivity distribution in testis of tumor-bearing fischer rat after injection of [18F]fluoro-2-methylpropanoic acid after 60 min; assay type: ADME, organism-based; conditions: in vivo, 1 h; outline: as §5
Rattus norvegicus [23] = species on record: Rattus norvegicus; assay: Radioactivity distribution in bone of normal fischer rat after injection of [18F]fluoro-2-methylpropanoic acid after 120 min.; assay type: ADME, organism-based, Bone element; conditions: in vivo, 2 h; outline: as §1
Rattus norvegicus [24] = species on record: Rattus norvegicus; assay: Radioactivity distribution in bone of tumor-bearing fischer rat after injection of [18F]fluoro-2-methylpropanoic acid after 60 min; assay type: ADME, organism-based, Bone element; conditions: in vivo, 1 h
Outline: (§6)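 Male Fischer 344 rats carried intracranial 9L gliosarcoma, implanted stereotactically (4×10^4 cells) and used 17–19 days later. Awake restrained rats got ~35 μCi of tracer in 0.3 mL sterile water by tail-vein injection and were killed at 5, 60 or 120 min. Tissues were weighed and gamma-counted, and counts were decay-corrected to %ID/g. Results are mean ± standard error; n = 4 at 5 and 120 min, n = 5 at 60 min.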

Rattus norvegicus [25] = species on record: Rattus norvegicus; assay: Radioactivity distribution in heart of normal fischer rat after injection of [18F]-fluoro-2-methylpropanoic acid after 60 min.; assay type: ADME, organism-based; conditions: in vivo, 1 h; outline: as §1
Rattus norvegicus [26] = species on record: Rattus norvegicus; assay: Radioactivity distribution in blood of normal fischer rat after injection of [18F]fluoro-2-methylpropanoic acid after 60 min.; assay type: ADME, organism-based; conditions: in vivo, 1 h; outline: as §1
Rattus norvegicus [27] = species on record: Rattus norvegicus; assay: Radioactivity distribution in heart of tumor-bearing fischer rat after injection of [18F]fluoro-2-methylpropanoic acid after 60 min; assay type: ADME, organism-based; conditions: in vivo, 1 h; outline: as §6
Rattus norvegicus [28] = species on record: Rattus norvegicus; assay: Radioactivity distribution in liver of normal fischer rat after injection of [18F]-fluoro-2-methylpropanoic acid after 120 min.; assay type: ADME, organism-based; conditions: in vivo, 2 h; outline: as §2
Rattus norvegicus [29] = species on record: Rattus norvegicus; assay: Radioactivity distribution in liver of normal fischer rat after injection of [18F]fluoro-2-methylpropanoic acid after 5 min.; assay type: ADME, organism-based; conditions: in vivo; outline: as §2
Rattus norvegicus [30] = species on record: Rattus norvegicus; assay: Radioactivity distribution in liver of tumor-bearing fischer rat after injection of [18F]fluoro-2-methylpropanoic acid after 120 min; assay type: ADME, organism-based; conditions: in vivo, 2 h; outline: as §3
Rattus norvegicus [31] = species on record: Rattus norvegicus; assay: Radioactivity distribution in liver of tumor-bearing fischer rat after injection of [18F]fluoro-2-methylpropanoic acid after 5 min; assay type: ADME, organism-based; conditions: in vivo; outline: as §3
Rattus norvegicus [32] = species on record: Rattus norvegicus; assay: Radioactivity distribution in brain of tumor-bearing fischer rat after injection of [18F]fluoro-2-methylpropanoic acid after 5 min; assay type: ADME, organism-based; conditions: in vivo; outline: as §6
Rattus norvegicus [33] = species on record: Rattus norvegicus; assay: Radioactivity distribution in tumor of tumor-bearing fischer rat after injection of [18F]fluoro-2-methylpropanoic acid after 60 min; assay type: ADME, organism-based; conditions: in vivo, 1 h; outline: as §5
Rattus norvegicus [34] = species on record: Rattus norvegicus; assay: Radioactivity distribution in testis of normal fischer rat after injection of [18F]fluoro-2-methylpropanoic acid after 120 min.; assay type: ADME, organism-based; conditions: in vivo, 2 h; outline: as §4

## CC(N)(C[18F])C(=O)O.Cl (centres undefined)
Rattus norvegicus [1]
  ID/g: 5.59%
Rattus norvegicus [2]
  ID/g: 6.36%
Rattus norvegicus [3]
  ID/g: 8.66%
Rattus norvegicus [4]
  ID/g: 6.2%
Rattus norvegicus [5]
  ID/g: 0.21%
Rattus norvegicus [6]
  ID/g: 0.39%
Rattus norvegicus [7]
  ID/g: 0.15%
Rattus norvegicus [8]
  ID/g: 0.05%
Rattus norvegicus [9]
  ID/g: 0.83%
Rattus norvegicus [10]
  ID/g: 0.32%
Rattus norvegicus [11]
  ID/g: 0.55%
Rattus norvegicus [12]
  ID/g: 2.86%
Rattus norvegicus [13]
  ID/g: 0.33%
Rattus norvegicus [14]
  ID/g: 0.1%
Rattus norvegicus [15]
  ID/g: 0.12%
Rattus norvegicus [16]
  ID/g: 0.54%
Rattus norvegicus [17]
  ID/g: 0.24%
Rattus norvegicus [18]
  ID/g: 2.95%
Rattus norvegicus [19]
  ID/g: 0.19%
Rattus norvegicus [20]
  ID/g: 0.22%
Rattus norvegicus [21]
  ID/g: 0.26%
Rattus norvegicus [22]
  ID/g: 0.14%
Rattus norvegicus [23]
  ID/g: 0.13%
Rattus norvegicus [24]
  ID/g: 0.25%
Rattus norvegicus [25]
  ID/g: 0.28%
Rattus norvegicus [26]
  ID/g: 0.22%
Rattus norvegicus [27]
  ID/g: 0.33%
Rattus norvegicus [28]
  ID/g: 0.48%
Rattus norvegicus [29]
  ID/g: 0.65%
Rattus norvegicus [30]
  ID/g: 0.25%
Rattus norvegicus [31]
  ID/g: 0.77%
Rattus norvegicus [32]
  ID/g: 0.035%
Rattus norvegicus [33]
  ID/g: 1.96%
Rattus norvegicus [34]
  ID/g: 0.1%
